Measurements reported in ChEMBL document CHEMBL1795280, “Design, synthesis and activity of a potent, selective series of N-aryl pyridinone inhibitors of p38 kinase” (Bioorg Med Chem Lett, 2011).
Active and inactive are the calls of the source. The calls are words filed in the database; no cut-off is given here.

system: Rattus norvegicus; test: Antiarthritic activity in Lewis rat assessed as inhibition of streptococal cell wall-induced increase of paw volume at 60 mg/kg, po qd for 10 days administered 10 days after streptococal cell wall challenge by displacement plethysmometer analysis; assay type: functional; conditions: 240 h
Summary of the method: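 Female Lewis rats given intraperitoneal group A streptococcal cell wall peptidoglycan-polysaccharide ([…] bodyweight). Only animals developing the acute phase were treated. Oral gavage (0.5 mL) daily from day 10 to day 21 post-SCW, with methylcellulose/Tween 20 vehicle as comparison. Four to eight animals per group, two paw volumes per animal. Paw volume measured on day 21 by water displacement plethysmometer.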

Row | SMILES | inhibition in vivo at 60 mg/kg
1 | Cc1cc(OCc2ccc(F)cc2F)c(Br)c(=O)n1-c1cccc(C(N)=O)c1 | 40%

system: not listed separately; test: Bioavailability in Sprague-Dawley rat po as suspension; conditions: in vivo

Row | bioavailability | SMILES
2 | 7% | Cc1cc(OCc2ccc(F)cc2F)c(Br)c(=O)n1-c1cccc(C(N)=O)c1

target: Vascular endothelial growth factor receptor 2 (Homo sapiens) (UniProt P35968); test: Inhibition of VEGFR2 at 10 uM; conditions: not given

Row | inhibition | SMILES
3 | < 50% | Cc1cc(OCc2ccc(F)cc2F)c(Br)c(=O)n1-c1cccc(C(N)=O)c1

system: Rattus norvegicus; test: Antiinflammatory activity in Lewis rat assessed as inhibition of LPS-induced TNFalpha production at 5 mg/kg, po administered 4 hrs before LPS challenge by ELISA; assay type: functional; conditions: not given
Summary of the method: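 Adult male Lewis rats (225–250 g), fasted 18 h with free access to water. Compound or vehicle given by oral gavage (1 mL). LPS (E. coli 0111:B4) given 1 mg/kg i.v. in saline 2, 4 or 6 h later. Serum taken by cardiac puncture 90 min after LPS. TNFα quantified against a recombinant rat TNF standard curve with a four-parameter fit. Two vehicle groups per experiment, three experiments.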

Row | SMILES | inhibition in vivo at 5 mg/kg
4 | Cc1cc(OCc2ccc(F)cc2F)c(Br)c(=O)n1-c1ccc(CNC(=O)CN)cc1 | 64%
5 | Cc1cc(OCc2ccc(F)cc2F)c(Br)c(=O)n1-c1cccc(C(N)=O)c1 | 89%

target: Mitogen-activated protein kinase 12 (Homo sapiens) (UniProt P53778); test: Inhibition of p38-gamma at 10 uM; conditions: not given
Sequence (P53778 whole entry): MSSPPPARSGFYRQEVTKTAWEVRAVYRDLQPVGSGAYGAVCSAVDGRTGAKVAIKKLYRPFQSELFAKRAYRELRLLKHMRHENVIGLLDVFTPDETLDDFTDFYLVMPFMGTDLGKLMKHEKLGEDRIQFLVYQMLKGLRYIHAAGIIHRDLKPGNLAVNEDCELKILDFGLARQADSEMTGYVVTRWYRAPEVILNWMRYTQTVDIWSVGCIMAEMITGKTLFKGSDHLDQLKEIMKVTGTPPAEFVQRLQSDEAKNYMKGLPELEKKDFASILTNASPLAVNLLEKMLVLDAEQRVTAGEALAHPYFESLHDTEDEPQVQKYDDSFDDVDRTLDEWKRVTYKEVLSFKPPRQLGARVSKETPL

Row | inhibition | SMILES
6 | < 50% | Cc1cc(OCc2ccc(F)cc2F)c(Br)c(=O)n1-c1cccc(C(N)=O)c1

system: PBMC; test: Antiinflammatory activity in human PBMC assessed as inhibition of LPS-induced TNFalpha production treated 1 hr before LPS challenge measured after 18 hrs; assay type: functional, cell-based; conditions: not given
Summary of the method: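 PBMCs isolated by Ficoll from heparinized blood of two healthy donors, in DMEM with 5% endotoxin-free FBS, 2.5 × 10⁵ cells/well. Pretreated 1 h with compound (0.0001–25 µM range), then stimulated 18 h with 22 ng/ml LPS. Final DMSO 0.25%. Secreted TNFα measured by MSD; IC50 reported.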

Row | SMILES | IC50
7 | Cc1cc(OCc2ccc(F)cc2F)c(Br)c(=O)n1-c1ccc(CNC(=O)CN)cc1 | 118 nM
8 | Cc1cc(OCc2ccc(F)cc2F)c(Br)c(=O)n1-c1cccc(C(N)=O)c1 | 64 nM

target: Aurora kinase A (Homo sapiens) (UniProt O14965); test: Inhibition of AURKA at 10 uM; conditions: not given

Row | inhibition | SMILES
9 | < 50% | Cc1cc(OCc2ccc(F)cc2F)c(Br)c(=O)n1-c1cccc(C(N)=O)c1

target: Mitogen-activated protein kinase 3 (Homo sapiens) (UniProt P27361); test: Inhibition of ERK1 at 10 uM; conditions: not given
Sequence (P27361 whole entry): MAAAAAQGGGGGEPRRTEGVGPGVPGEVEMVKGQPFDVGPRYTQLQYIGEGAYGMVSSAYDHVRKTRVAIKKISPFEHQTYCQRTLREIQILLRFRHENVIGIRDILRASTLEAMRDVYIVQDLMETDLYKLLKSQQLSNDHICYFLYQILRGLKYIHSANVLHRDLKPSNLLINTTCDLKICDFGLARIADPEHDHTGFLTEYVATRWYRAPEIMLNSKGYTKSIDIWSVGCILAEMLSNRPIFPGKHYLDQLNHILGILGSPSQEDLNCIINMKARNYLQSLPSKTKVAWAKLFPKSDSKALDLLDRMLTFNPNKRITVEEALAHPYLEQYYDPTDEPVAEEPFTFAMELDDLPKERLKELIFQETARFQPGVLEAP

Row | inhibition | SMILES
10 | < 50% | Cc1cc(OCc2ccc(F)cc2F)c(Br)c(=O)n1-c1cccc(C(N)=O)c1

target: RAF proto-oncogene serine/threonine-protein kinase (Homo sapiens) (UniProt P04049); test: Inhibition of c-RAF at 10 uM; conditions: not given
Sequence (P04049 whole entry): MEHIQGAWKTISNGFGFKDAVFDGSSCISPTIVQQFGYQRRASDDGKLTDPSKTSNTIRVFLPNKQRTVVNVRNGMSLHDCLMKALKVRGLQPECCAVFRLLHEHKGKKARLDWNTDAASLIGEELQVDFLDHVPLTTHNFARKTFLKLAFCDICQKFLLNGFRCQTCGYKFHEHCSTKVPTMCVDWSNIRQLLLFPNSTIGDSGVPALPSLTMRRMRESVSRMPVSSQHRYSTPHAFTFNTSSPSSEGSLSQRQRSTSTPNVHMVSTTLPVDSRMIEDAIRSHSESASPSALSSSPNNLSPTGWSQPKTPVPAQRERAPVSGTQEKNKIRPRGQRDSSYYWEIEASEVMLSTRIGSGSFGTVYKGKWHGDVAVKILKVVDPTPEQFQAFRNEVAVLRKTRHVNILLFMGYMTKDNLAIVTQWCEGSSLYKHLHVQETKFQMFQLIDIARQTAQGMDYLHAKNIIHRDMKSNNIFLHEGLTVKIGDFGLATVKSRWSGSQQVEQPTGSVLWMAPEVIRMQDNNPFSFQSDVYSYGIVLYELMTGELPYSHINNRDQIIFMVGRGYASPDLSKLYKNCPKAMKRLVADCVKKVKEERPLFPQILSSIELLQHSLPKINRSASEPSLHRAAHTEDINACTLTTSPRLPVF

Row | inhibition | SMILES
11 | < 50% | Cc1cc(OCc2ccc(F)cc2F)c(Br)c(=O)n1-c1cccc(C(N)=O)c1

target: T1, Mitogen-activated protein kinase 14 (Homo sapiens, UniProt Q16539); test: Inhibition of p38alpha at 10 uM; conditions: not given
T1 sequence (Q16539 whole entry): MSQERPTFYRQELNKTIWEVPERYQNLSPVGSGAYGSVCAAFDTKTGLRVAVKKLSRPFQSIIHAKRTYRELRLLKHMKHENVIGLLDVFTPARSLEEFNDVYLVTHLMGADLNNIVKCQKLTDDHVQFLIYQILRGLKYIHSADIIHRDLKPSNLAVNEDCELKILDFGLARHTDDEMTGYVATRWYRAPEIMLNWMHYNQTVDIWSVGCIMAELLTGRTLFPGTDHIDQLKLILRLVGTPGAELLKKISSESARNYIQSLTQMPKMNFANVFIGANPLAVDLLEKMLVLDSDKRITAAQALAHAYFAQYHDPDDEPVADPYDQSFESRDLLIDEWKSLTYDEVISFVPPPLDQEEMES

Row | inhibition | SMILES
12 | Active | Cc1cc(OCc2ccc(F)cc2F)c(Br)c(=O)n1-c1cccc(C(N)=O)c1

target: Serine/threonine-protein kinase mTOR (Homo sapiens) (UniProt P42345); test: Inhibition of mTOR at 10 uM; conditions: not given

Row | inhibition | SMILES
13 | < 50% | Cc1cc(OCc2ccc(F)cc2F)c(Br)c(=O)n1-c1cccc(C(N)=O)c1

target: Interleukin-1 receptor-associated kinase 4 (Homo sapiens) (UniProt Q9NWZ3); test: Inhibition of IRAK4 at 10 uM; conditions: not given
Sequence (Q9NWZ3 whole entry): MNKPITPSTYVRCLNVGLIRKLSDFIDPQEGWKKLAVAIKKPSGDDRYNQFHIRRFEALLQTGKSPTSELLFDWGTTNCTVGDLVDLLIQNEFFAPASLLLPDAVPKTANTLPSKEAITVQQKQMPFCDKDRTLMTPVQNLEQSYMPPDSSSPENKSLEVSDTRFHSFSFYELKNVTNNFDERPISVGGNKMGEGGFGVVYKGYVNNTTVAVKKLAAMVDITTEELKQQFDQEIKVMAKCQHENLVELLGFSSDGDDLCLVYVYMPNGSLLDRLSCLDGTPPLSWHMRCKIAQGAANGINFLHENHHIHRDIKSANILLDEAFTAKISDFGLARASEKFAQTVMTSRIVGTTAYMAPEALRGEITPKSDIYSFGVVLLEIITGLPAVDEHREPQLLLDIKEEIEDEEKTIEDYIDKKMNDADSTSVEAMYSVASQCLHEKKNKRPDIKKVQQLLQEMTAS

Row | inhibition | SMILES
14 | < 50% | Cc1cc(OCc2ccc(F)cc2F)c(Br)c(=O)n1-c1cccc(C(N)=O)c1

target: Tyrosine-protein kinase Lck (Homo sapiens) (UniProt P06239); test: Inhibition of LCK at 10 uM; conditions: not given

Row | inhibition | SMILES
15 | < 50% | Cc1cc(OCc2ccc(F)cc2F)c(Br)c(=O)n1-c1cccc(C(N)=O)c1

system: not listed separately; test: Metabolic stability in rat liver microsomes assessed as compound remaining at 2 uM after 45 mins by LC/MS analysis; assay type: ADME, Microsome; conditions: read-out: Stability

Row | remaining at 0.75 h, 2 µM | SMILES
16 | 91% | Cc1cc(OCc2ccc(F)cc2F)c(Br)c(=O)n1-c1ccc(CNC(=O)CN)cc1
17 | 97% | Cc1cc(OCc2ccc(F)cc2F)c(Br)c(=O)n1-c1cccc(C(N)=O)c1

system: not listed separately; test: Bioavailability in Sprague-Dawley rat at 5 mg/kg, po; assay type: ADME, organism-based; conditions: in vivo

Row | bioavailability | SMILES
18 | 93% | Cc1cc(OCc2ccc(F)cc2F)c(Br)c(=O)n1-c1cccc(C(N)=O)c1

target: T1, Mitogen-activated protein kinase 14; test: Inhibition of p38alpha assessed as phosphorylation of […] after 60 mins by fluorescence assay; conditions: not given
Summary of the method: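 Cascade assay in which activated p38α (6 pM final) activates unactivated MK2 (1 nM), which phosphorylates FITC-labelled Hsp27 peptide (1 nM) with […]. Inhibitor 0.2–10,000 nM. Room temperature, 60 min, EDTA quench. Phospho-peptide quantified by Caliper LabChip; IC50.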

Row | IC50 | SMILES
19 | 15 nM | Cc1cc(OCc2ccc(F)cc2F)c(Br)c(=O)n1-c1ccc(CNC(=O)CN)cc1
20 | 12 nM | Cc1cc(OCc2ccc(F)cc2F)c(Br)c(=O)n1-c1cccc(C(N)=O)c1

system: not listed separately; test: Clearance in iv and po dosed Sprague-Dawley rat; assay type: ADME, organism-based; conditions: in vivo

Row | clearance | SMILES
21 | 9.34 mL/min/kg | Cc1cc(OCc2ccc(F)cc2F)c(Br)c(=O)n1-c1cccc(C(N)=O)c1

target: Epidermal growth factor receptor (Homo sapiens) (UniProt P00533); test: Inhibition of EGFR at 10 uM; conditions: not given

Row | inhibition | SMILES
22 | < 50% | Cc1cc(OCc2ccc(F)cc2F)c(Br)c(=O)n1-c1cccc(C(N)=O)c1

target: Tyrosine-protein kinase JAK1 (Homo sapiens) (UniProt P23458); test: Inhibition of JAK1 at 10 uM; conditions: not given

Row | inhibition | SMILES
23 | < 50% | Cc1cc(OCc2ccc(F)cc2F)c(Br)c(=O)n1-c1cccc(C(N)=O)c1

target: High affinity nerve growth factor receptor (Homo sapiens) (UniProt P04629); test: Inhibition of TRKA at 10 uM; conditions: not given

Row | inhibition | SMILES
24 | < 50% | Cc1cc(OCc2ccc(F)cc2F)c(Br)c(=O)n1-c1cccc(C(N)=O)c1

target: Tyrosine-protein kinase ZAP-70 (Homo sapiens) (UniProt P43403); test: Inhibition of ZAP70 at 10 uM; conditions: not given

Row | inhibition | SMILES
25 | < 50% | Cc1cc(OCc2ccc(F)cc2F)c(Br)c(=O)n1-c1cccc(C(N)=O)c1

target: Non-receptor tyrosine-protein kinase TYK2 (Homo sapiens) (UniProt P29597); test: Inhibition of TYK2 at 10 uM; conditions: not given

Row | inhibition | SMILES
26 | < 50% | Cc1cc(OCc2ccc(F)cc2F)c(Br)c(=O)n1-c1cccc(C(N)=O)c1

target: Inhibitor of nuclear factor kappa-B kinase subunit beta (Homo sapiens) (UniProt O14920); test: Inhibition of IKK-beta at 10 uM; conditions: not given

Row | inhibition | SMILES
27 | < 50% | Cc1cc(OCc2ccc(F)cc2F)c(Br)c(=O)n1-c1cccc(C(N)=O)c1

target: Tyrosine-protein kinase JAK3 (Homo sapiens) (UniProt P52333); test: Inhibition of JAK3 at 10 uM; conditions: not given

Row | inhibition | SMILES
28 | < 50% | Cc1cc(OCc2ccc(F)cc2F)c(Br)c(=O)n1-c1cccc(C(N)=O)c1

target: Rho-associated protein kinase 2 (Homo sapiens) (UniProt O75116); test: Inhibition of ROCK2 at 10 uM; conditions: not given
Sequence (O75116 whole entry, looked up): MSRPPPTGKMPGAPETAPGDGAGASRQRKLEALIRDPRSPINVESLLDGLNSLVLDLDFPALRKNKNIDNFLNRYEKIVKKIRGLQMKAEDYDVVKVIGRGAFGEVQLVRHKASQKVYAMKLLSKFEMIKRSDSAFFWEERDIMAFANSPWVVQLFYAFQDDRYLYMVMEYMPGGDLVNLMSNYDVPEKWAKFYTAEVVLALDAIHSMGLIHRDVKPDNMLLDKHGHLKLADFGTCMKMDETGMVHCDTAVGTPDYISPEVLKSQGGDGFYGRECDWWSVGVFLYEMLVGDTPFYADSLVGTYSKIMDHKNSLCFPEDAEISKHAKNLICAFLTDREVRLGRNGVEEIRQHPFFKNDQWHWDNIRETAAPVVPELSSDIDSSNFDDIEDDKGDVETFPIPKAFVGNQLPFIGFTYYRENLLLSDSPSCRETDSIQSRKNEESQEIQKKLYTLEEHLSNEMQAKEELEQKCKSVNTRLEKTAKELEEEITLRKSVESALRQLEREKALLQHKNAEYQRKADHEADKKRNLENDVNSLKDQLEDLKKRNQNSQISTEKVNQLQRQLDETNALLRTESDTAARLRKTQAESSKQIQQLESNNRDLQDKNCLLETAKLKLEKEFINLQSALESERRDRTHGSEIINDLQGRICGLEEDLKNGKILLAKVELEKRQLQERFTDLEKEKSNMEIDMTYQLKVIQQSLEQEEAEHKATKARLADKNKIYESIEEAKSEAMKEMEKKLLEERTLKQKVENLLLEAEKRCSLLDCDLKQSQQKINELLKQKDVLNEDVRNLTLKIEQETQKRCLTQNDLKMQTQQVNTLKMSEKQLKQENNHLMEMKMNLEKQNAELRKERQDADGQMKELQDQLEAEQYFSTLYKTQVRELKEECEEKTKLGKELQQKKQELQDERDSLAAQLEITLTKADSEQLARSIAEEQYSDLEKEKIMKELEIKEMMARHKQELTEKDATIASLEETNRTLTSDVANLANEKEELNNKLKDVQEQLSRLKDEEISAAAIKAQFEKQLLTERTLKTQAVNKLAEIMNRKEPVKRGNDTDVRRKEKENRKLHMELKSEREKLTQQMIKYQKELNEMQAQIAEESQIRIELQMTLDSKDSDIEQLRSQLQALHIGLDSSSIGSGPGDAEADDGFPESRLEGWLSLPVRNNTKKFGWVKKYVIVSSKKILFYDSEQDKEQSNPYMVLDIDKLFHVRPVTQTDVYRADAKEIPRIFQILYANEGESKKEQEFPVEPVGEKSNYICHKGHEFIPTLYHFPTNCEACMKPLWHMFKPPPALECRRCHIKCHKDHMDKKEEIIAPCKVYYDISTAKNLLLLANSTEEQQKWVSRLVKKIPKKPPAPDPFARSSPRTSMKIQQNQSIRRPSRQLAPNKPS

Row | inhibition | SMILES
29 | < 50% | Cc1cc(OCc2ccc(F)cc2F)c(Br)c(=O)n1-c1cccc(C(N)=O)c1

system: not listed separately; test: Metabolic stability in human liver microsomes assessed as compound remaining at 2 uM after 45 mins by LC/MS analysis; assay type: ADME, Microsome; conditions: read-out: Stability

Row | remaining at 0.75 h, 2 µM | SMILES
30 | 97% | Cc1cc(OCc2ccc(F)cc2F)c(Br)c(=O)n1-c1ccc(CNC(=O)CN)cc1
31 | 100% | Cc1cc(OCc2ccc(F)cc2F)c(Br)c(=O)n1-c1cccc(C(N)=O)c1

system: not listed separately; test: Half life in iv and po dosed Sprague-Dawley rat; assay type: ADME, organism-based; conditions: in vivo

Row | half-life | SMILES
32 | 3.4 h | Cc1cc(OCc2ccc(F)cc2F)c(Br)c(=O)n1-c1cccc(C(N)=O)c1

system: not listed separately; test: Inhibition of PDGFR at 10 uM; conditions: not given

Row | inhibition | SMILES
33 | < 50% | Cc1cc(OCc2ccc(F)cc2F)c(Br)c(=O)n1-c1cccc(C(N)=O)c1

target: Cyclin-dependent kinase 2 (Homo sapiens) (UniProt P24941); test: Inhibition of CDK2 at 10 uM; conditions: not given

Row | inhibition | SMILES
34 | < 50% | Cc1cc(OCc2ccc(F)cc2F)c(Br)c(=O)n1-c1cccc(C(N)=O)c1

target: MAP kinase-activated protein kinase 2 (Homo sapiens) (UniProt P49137); test: Inhibition of MK2 at 10 uM; conditions: not given

Row | inhibition | SMILES
35 | < 50% | Cc1cc(OCc2ccc(F)cc2F)c(Br)c(=O)n1-c1cccc(C(N)=O)c1

target: Vascular endothelial growth factor receptor 1 (Homo sapiens) (UniProt P17948); test: Inhibition of FLT1 at 10 uM; conditions: not given
Sequence (P17948 whole entry): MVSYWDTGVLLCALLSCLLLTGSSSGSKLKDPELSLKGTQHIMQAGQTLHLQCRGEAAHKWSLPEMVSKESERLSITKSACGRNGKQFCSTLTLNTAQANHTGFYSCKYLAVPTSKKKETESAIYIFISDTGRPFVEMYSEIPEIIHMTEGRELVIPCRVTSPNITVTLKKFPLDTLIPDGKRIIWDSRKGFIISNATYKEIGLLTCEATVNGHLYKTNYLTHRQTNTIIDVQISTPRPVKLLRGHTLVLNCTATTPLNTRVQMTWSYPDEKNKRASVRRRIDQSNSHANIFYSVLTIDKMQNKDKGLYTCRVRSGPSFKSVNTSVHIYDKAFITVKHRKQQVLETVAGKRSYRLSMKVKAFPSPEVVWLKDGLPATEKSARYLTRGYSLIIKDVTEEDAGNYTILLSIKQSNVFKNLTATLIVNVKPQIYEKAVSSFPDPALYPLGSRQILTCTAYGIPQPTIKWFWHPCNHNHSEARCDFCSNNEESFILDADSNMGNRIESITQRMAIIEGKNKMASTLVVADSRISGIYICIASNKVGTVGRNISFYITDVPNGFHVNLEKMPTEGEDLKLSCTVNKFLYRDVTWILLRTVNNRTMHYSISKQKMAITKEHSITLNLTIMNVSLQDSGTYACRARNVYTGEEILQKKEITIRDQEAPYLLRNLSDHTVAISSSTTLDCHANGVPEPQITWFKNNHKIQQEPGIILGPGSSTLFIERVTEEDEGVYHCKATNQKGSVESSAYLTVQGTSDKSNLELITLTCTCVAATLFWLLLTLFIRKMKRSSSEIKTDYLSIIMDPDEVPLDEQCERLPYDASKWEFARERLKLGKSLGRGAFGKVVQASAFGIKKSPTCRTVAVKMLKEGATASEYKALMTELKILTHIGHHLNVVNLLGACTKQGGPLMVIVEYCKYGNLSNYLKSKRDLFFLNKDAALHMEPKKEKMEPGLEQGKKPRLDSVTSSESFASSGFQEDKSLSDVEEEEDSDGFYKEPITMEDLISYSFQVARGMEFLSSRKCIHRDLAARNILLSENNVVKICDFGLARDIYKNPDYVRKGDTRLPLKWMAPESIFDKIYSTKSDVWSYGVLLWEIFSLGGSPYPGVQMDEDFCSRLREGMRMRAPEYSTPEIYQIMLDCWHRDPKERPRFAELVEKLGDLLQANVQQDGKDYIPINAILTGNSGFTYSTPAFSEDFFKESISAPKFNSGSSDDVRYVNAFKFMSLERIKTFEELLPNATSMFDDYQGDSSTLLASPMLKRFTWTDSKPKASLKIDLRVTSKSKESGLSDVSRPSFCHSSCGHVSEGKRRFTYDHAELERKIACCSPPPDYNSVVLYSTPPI

Row | inhibition | SMILES
36 | < 50% | Cc1cc(OCc2ccc(F)cc2F)c(Br)c(=O)n1-c1cccc(C(N)=O)c1

target: Dual specificity mitogen-activated protein kinase kinase 1 (Homo sapiens) (UniProt Q02750); test: Inhibition of MEK1 at 10 uM; conditions: not given

Row | inhibition | SMILES
37 | < 50% | Cc1cc(OCc2ccc(F)cc2F)c(Br)c(=O)n1-c1cccc(C(N)=O)c1

system: not listed separately; test: Solubility of the compound; assay type: physicochemical; conditions: not given

Row | solubility | SMILES
38 | < 10 µg/mL | Cc1cc(OCc2ccc(F)cc2F)c(Br)c(=O)n1-c1cccc(C(N)=O)c1

target: Mitogen-activated protein kinase 11 (Homo sapiens) (UniProt Q15759); test: Inhibition of p38beta at 10 uM; conditions: not given

Row | inhibition | SMILES
39 | Active | Cc1cc(OCc2ccc(F)cc2F)c(Br)c(=O)n1-c1cccc(C(N)=O)c1

target: Rho-associated protein kinase 1 (Homo sapiens) (UniProt Q13464); test: Inhibition of ROCK1 at 10 uM; conditions: not given

Row | inhibition | SMILES
40 | < 50% | Cc1cc(OCc2ccc(F)cc2F)c(Br)c(=O)n1-c1cccc(C(N)=O)c1

system: not listed separately; test: Inhibition of JNK at 10 uM; conditions: not given

Row | inhibition | SMILES
41 | < 50% | Cc1cc(OCc2ccc(F)cc2F)c(Br)c(=O)n1-c1cccc(C(N)=O)c1

target: Tyrosine-protein kinase BTK (Homo sapiens) (UniProt Q06187); test: Inhibition of BTK at 10 uM; conditions: not given

Row | inhibition | SMILES
42 | < 50% | Cc1cc(OCc2ccc(F)cc2F)c(Br)c(=O)n1-c1cccc(C(N)=O)c1

target: Mitogen-activated protein kinase 13 (Homo sapiens) (UniProt O15264); test: Inhibition of p38delta at 10 uM; conditions: not given

Row | inhibition | SMILES
43 | < 50% | Cc1cc(OCc2ccc(F)cc2F)c(Br)c(=O)n1-c1cccc(C(N)=O)c1

target: Tyrosine-protein kinase JAK2 (Homo sapiens) (UniProt O60674); test: Inhibition of JAK2 at 10 uM; conditions: not given

Row | inhibition | SMILES
44 | < 50% | Cc1cc(OCc2ccc(F)cc2F)c(Br)c(=O)n1-c1cccc(C(N)=O)c1
